Runt-SMMHC FRET: Runt domain-CBFb-SMMHC interaction inhibition; AID 1434; 220,000 compounds, 0.74% hits; Cerulean-Runt/Venus-CBFb-SMMHC FRET ratio 530/480, 1 h; inhibition, % at 20 µM;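 active = mean inhibition across duplicate retests at 20 µM reaching about 50%, limit read from the data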;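 note: inhibitors lower the FRET ratio by blocking Runt binding to CBFb-SMMHC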
Target sequence (Q01196 whole entry, looked up, the tested form may be a part): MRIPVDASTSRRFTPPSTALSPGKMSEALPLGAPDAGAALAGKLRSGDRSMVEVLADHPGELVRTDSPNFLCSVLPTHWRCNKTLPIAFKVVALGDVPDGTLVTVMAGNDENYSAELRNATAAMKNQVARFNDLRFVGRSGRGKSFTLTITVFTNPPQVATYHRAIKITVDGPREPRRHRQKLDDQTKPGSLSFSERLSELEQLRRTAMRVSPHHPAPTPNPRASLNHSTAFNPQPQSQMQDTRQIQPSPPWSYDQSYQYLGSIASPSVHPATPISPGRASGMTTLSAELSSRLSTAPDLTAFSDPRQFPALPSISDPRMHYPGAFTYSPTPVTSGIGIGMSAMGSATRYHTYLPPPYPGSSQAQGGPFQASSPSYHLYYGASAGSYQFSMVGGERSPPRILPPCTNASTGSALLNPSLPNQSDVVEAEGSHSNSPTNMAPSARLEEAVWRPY
Target sequence (Q13951 whole entry, looked up, the tested form may be a part): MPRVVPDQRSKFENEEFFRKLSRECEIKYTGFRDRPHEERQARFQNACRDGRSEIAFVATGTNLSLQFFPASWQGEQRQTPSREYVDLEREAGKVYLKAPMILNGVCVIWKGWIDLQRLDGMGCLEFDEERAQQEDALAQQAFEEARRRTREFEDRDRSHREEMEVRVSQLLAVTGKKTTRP
LANA-H2A inh: blocks KSHV LANA binding to histone H2A/H2B; Q9QR71; 320,000 compounds, 0.6% hits; cell-free LANA-H2A/H2B peptide, fluorescence polarization; inhibition, % (no concentration beside the values); AID 2629; in the data active = inhibition mostly above about 10%, no sharp cut-off; inactive = mostly below about 6.7%
EBV gp42 inh: inhibitors of Epstein-Barr virus glycoprotein 42; Q1HVG2; Fluorescence polarization binding assay, mP read-out; inhibition, % (tested at 21.74 µM); 220,000 compounds, 0.42% hits; in the data active = inhibition above about 50%
RanGTP-Imp inh: inhibitors of RanGTP-importin-beta interaction, primary screen, biochemical, FRET, CFP-Ran, YFP-importin-beta, homogeneous; cell-free CFP-Ran/YFP-importin-beta FRET ratio; inhibition, % (no concentration beside the values); 300,000 compounds, 1.1% hits;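 active = more than half of the replicate wells show a fall in the fluorescence ratio signal beyond about 16%, limit read from the data, passing the limit was not always enough; inconclusive = exactly half of the replicate wells pass the set limit; inactive = fewer than half of replicates pass the limit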
Runt-CBFb FRET: Runt domain-CBFb interaction inhibition. inhibition, % at 20 µM. Q01196+Q13951. 220,000 compounds, 0.46% hits. Cerulean-Runt/Venus-CBFb FRET ratio 530/480, 1 h;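 active = inhibition over about 50% at 20 µM in the single-dose screen, limit read from the data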
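Measured by: fluorescence energy transfer, 422 nm excitation, 530/480 nm emission; Assay system: Cerulean-Runt domain; Medium: Tris pH 7.5 buffer with BSA; Measure: loss of energy transfer signal; Controls: 5 µM unlabeled CBFb as full-inhibition high control; Incubation: protein complex preformed 1 h, compound exposure 1 h, room temperature, dark.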
MEX-5 binding: C. elegans MEX-5 TCR-2 RNA binding activity | Q9XUB2 | MEX-5/FITC-TCR2 RNA binding, fluorescence polarization; stronger effect = lower value | activity score (negative = inhibition of binding), % at 10 µM | 300,000 compounds, 0.38% hits;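 active = inhibition past about -25% in most replicates, and total fluorescence under double the plate's negative control median, limit read from the data; inconclusive = replicates evenly split on the limit, or fluorescence at least double controls; inactive = too little inhibition in most replicates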
Hits are given with their value; . = inactive; ? = inconclusive; / = not tested or not shown; + = active, no number; ! = not active in a repeat. This is a sample that favours compounds with a hit; in the whole collection about 2.4% have one here.

SMILES	Runt-SMMHC FRET	LANA-H2A inh	EBV gp42 inh	RanGTP-Imp inh	Runt-CBFb FRET	MEX-5 binding
CCc1nn2c(NCCCO)cc(C)nc2c1-c1ccc(F)cc1	/	.	/	.	/	.
Cc1ccc(CS(=O)Cc2ccc(C(=O)NCC(C)c3ccccc3)o2)cc1 (stereo not drawn)	/	.	/	.	/	.
CCOc1ccc(NC(=O)CC2C(=O)Nc3ccccc3N2C(=O)c2ccccc2)cc1 (stereo not drawn)	.	.	.	.	.	.
COc1ccc2noc3c2c1C(=O)c1ccccc1-3	/	167	/	.	/	?
CCN(CC(=O)Nc1c(F)cccc1F)C(=O)CCNS(=O)(=O)c1ccc(C)c(C)c1	/	.	/	?	/	.
CC(Cc1ccc(O)c(O)c1)C(C)Cc1ccc(O)c(O)c1 (stereo not drawn)	/	.	/	.	/	-35.9
CCOC(=O)C1=C(CSc2nc(-c3ccccc3)ccc2C#N)OC(N)=C(C#N)C1c1ccc(OC)cc1 (stereo not drawn)	.	.	.	.	.	.
Brc1ccc(-c2csc(NNC3=NCCCCC3)n2)cc1	.	.	.	.	.	.
O=C(CNC(=O)/C=C/c1ccco1)N=Nc1c(O)[nH]c2ccccc12	/	.	/	?	/	-29
Cc1cccc2cc(C(c3nnnn3Cc3ccccc3)N3CCN(C)CC3)c(=O)[nH]c12 (stereo not drawn)	.	.	.	.	.	.
CC(=O)N1CCc2c(sc(NC(=O)C3CCN(S(=O)(=O)c4cccs4)CC3)c2C(N)=O)C1	/	.	/	?	/	.
Cc1ccc(S(=O)(=O)[N-]c2nc3ccccc3nc2-n2cc[n+](Cc3ccccc3)c2)cc1	.	.	.	14.3	.	.
C=CC[C@@H](CC(=O)NCCO)C(=O)N[C@H](COC(=O)[C@@H](CC=C)Cc1ccc(F)cc1)Cc1c[nH]c2ccccc12	/	+	/	/	/	/
Cc1cc2nc3c(=O)[nH]c(=O)[nH]c3nc2c([N+](=O)[O-])c1N	.	/	149.5	/	.	/
C#CCN1C(=O)S/C(=C\c2ccc(-c3ccc(C(=O)O)cc3C)o2)C1=O	/	.	/	?	/	.
Cc1ccc(S(=O)(=O)Nc2c(C)n(C)n(-c3ccccc3)c2=O)c(C)c1	/	.	/	.	/	.
COc1ccc(/C=C(/NC(=O)c2ccco2)C(=O)N2CCCCC2)cc1	/	.	/	.	/	.
C=CCN1C=C2C(=O)C(C)(OC(=O)CCC(=O)OC)C(=O)C(Br)=C2C=C1c1ccc(OC)cc1 (stereo not drawn)	.	.	.	.	.	-27.9
CCCCNC(=O)CCC(=O)NNc1nc2ccccc2c2nc(C)nn12	.	.	.	.	.	.
NC(=O)c1nn(CC(=O)Nc2cccc(S(=O)(=O)N3CCCCCC3)c2)c(=O)c2ccccc12	/	+	/	/	/	/
CCN1C(=O)/C(=C/C=C2/CCCN2C)OC1=S	125	.	.	.	.	.
O=C(OCc1cccc([N+](=O)[O-])c1)c1ccc2ccccc2n1	.	.	.	.	.	.
Cc1n[nH]c(C)c1N1C(=O)c2cccc3c(N4CCCCCC4)ccc(c23)C1=O	.	65	193	.	.	-53
CSCCC(NC(=O)c1ccco1)c1nc2ccccc2[nH]1 (stereo not drawn)	/	.	/	.	/	.
O=C(O)CCCCCCCC(=O)O	.	31!	.	.	.	.
SMILES	Runt-SMMHC FRET	LANA-H2A inh	EBV gp42 inh	RanGTP-Imp inh	Runt-CBFb FRET	MEX-5 binding
COc1ccc(-n2nc3c(=O)[nH][nH]c3cc2=O)cc1	.	.	.	.	.	-79
Nc1c(C(=O)NCCN2CCOCC2)c2nc3ccccc3nc2n1-c1ccccc1	97.9	.	.	80.6	.	.
CC1(C)CC(=O)C=C(c2cccc(Cl)c2O)C1	/	.	/	/	/	/
COCCN(C(=O)CN1CCc2ccccc2C1)c1c(N)n(Cc2ccccc2)c(=O)[nH]c1=O	74	.	.	.	.	.
COc1ccc(C2C=C(c3ccc(Br)cc3)Nc3nc(N4C(=O)CCC4=O)nn32)cc1 (stereo not drawn)	.	.	68.2	.	.	-28.3
Cc1c(N2C(=O)c3ccc4c5c(ccc(c35)C2=O)CC4)c(=O)n(-c2ccccc2)n1C	.	.	79	.	.	.
N#Cc1ccc(NC(=O)Cn2cnc(S(=O)(=O)N3CCCC3)c2)cc1	/	.	/	.	/	.
O=C(/C=C/Nc1nccs1)C(F)(F)Cl	71	.	.	.	.	.
O=C(O)c1cc2ccc3ccccc3c2oc1=O	96.9	.	.	?	.	.
Cc1cc(C)c(C#N)c(Sc2ccc(N)cc2)n1	.	.	.	.	.	.
O=C(O)COc1ccccc1C(Nc1cccnc1)c1cc(Cl)c2cccnc2c1O (stereo not drawn)	.	/	.	.	.	-58.7
CCCCC1=CC2=C(c3ccco3)C(=O)C(C)(OC(=O)c3ccc(OC)cc3)C(=O)C2=CN1CCCCO (stereo not drawn)	.	.	.	.	.	.
CCCC[n+]1c(C)sc2ccc(C)cc21	.	.	.	?	.	.
O=C(NC(NC(=S)Nc1ccc(Cl)cc1Cl)C(Cl)(Cl)Cl)c1cccc([N+](=O)[O-])c1 (stereo not drawn)	.	.	60	.	/	.
COc1ccc2o/c(=N\O)c(C(=O)Nc3ccc(C)cc3)cc2c1	63	/	.	.	.	.
CN(C)S(=O)(=O)c1cccc(NC(=S)NNC(=O)c2cc3ccccc3cc2O)c1	/	.	/	/	/	/
C[C@@H]1CN([C@H](C)CO)C(=O)Cc2cc(NC(=O)Cn3cnnn3)ccc2O[C@@H]1CN(C)Cc1ccc(Cl)c(Cl)c1	/	.	/	/	/	/
COc1ccc(S(=O)(=O)Nc2cc(C(C)C)c(O)cc2C)cc1	.	.	.	.	.	.
CC(=O)N1CCN(C(=O)CCNS(=O)(=O)c2ccc(Br)cc2)CC1	/	.	/	/	/	/
COc1ccc(C(=O)NCC(=O)OCC(=O)Nc2ncc(Cl)cc2Cl)cc1[N+](=O)[O-]	/	.	/	/	/	/
CC(C)(C)c1ccc(OC(=O)CN2C(=O)C3C4CCC(C4)C3C2=O)cc1 (stereo not drawn)	.	.	.	.	.	.
COc1ccccc1NC(=O)c1cc2ccccc2o/c1=N\O	62	.	.	.	.	.
CN1C(=O)N(C)C2(C)CC1(C)N(C)C(=O)N2C	.	.	.	.	.	.

Bioassay records deposited in PubChem BioAssay by several laboratories.
